From ChEMBL document CHEMBL4351018, “Novel phenanthridin-6(5H)-one derivatives as potent and selective BET bromodomain inhibitors: Rational design, synthesis and biological evaluation” (Eur J Med Chem, 2019) come the findings set out here.

Where only a bound is given, the exact number is not on record here.

Data set [1] in a line: AUC (0 to infinity) in Sprague-Dawley rat at 2.5 mg/kg, iv measured for 0.083 to 24 hrs by LC-MS/MS/MS analysis. Conditions: in vivo. Format: ADME, organism-based. Further details: dose 2.5 mg/kg, time infinity, route intravenous.
The next data set deals with T1, Peregrin (Homo sapiens) (UniProt P55201).
T1 sequence (whole entry): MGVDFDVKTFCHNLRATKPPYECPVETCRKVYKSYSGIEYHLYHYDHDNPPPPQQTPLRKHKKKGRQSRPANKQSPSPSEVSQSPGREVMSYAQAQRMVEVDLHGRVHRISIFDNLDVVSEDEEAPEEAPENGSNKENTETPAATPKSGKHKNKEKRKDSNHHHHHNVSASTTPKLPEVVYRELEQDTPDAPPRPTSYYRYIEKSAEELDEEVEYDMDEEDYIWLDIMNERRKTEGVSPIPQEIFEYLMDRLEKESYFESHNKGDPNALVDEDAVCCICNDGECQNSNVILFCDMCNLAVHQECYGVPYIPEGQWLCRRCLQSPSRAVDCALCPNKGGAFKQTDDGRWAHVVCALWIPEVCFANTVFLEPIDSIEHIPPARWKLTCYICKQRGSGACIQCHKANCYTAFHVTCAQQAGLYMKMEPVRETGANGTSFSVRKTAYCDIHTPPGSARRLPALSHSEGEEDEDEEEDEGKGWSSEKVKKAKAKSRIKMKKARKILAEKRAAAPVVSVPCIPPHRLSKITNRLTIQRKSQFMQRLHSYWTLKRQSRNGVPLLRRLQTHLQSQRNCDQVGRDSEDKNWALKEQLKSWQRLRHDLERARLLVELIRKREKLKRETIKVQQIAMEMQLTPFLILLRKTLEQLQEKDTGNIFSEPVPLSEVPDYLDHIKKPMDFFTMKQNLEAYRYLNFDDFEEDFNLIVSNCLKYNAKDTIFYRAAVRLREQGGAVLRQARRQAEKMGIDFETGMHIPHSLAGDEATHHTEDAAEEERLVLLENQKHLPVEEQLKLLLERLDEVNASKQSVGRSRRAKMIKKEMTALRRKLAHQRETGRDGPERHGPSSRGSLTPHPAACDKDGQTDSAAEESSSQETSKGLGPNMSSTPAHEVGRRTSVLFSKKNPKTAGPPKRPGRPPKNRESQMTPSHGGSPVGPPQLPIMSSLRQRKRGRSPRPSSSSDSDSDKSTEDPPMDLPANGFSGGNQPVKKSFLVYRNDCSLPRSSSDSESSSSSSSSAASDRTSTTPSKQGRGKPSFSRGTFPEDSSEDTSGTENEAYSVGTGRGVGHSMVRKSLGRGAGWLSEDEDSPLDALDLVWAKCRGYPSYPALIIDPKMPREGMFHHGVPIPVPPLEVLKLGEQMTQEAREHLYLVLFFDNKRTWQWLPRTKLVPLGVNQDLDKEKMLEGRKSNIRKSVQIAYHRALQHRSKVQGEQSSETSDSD
Kind of data set: Binding affinity to BRPF1B (unknown origin) at 20 uM by Alpha screen assay relative to control.

Data set [2] can be described thus: Apparent clearance in Sprague-Dawley rat at 10 mg/kg, po measured for 0.083 to 24 hrs by LC-MS/MS analysis. Format: ADME, organism-based. Particulars: in vivo, read-out: CL(app) (converted).
The nature of data set [3]: Volume of distribution at steady state in Sprague-Dawley rat at 2.5 mg/kg, iv measured for 0.083 to 24 hrs by LC-MS/MS analysis. Format: ADME, organism-based. Conditions: in vivo, read-out: Vdss.
The subject of data set [4] is A549. Kind of data set: Induction of cell cycle arrest in human A549 cells assessed as accumulation at […] phase at 5.0 uM incubated for 48 hrs by BrdU/PI staining based flow cytometric analysis. Format: functional. In a few lines: (§1)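 Subconfluent A549 cells exposed 48 h to 0.3–5.0 μM with DMSO vehicle control. Pulse-labelled with 10 μM BrdU for 30 min at 37 °C before harvest. Fixed in 70% ethanol, denatured in 2 M HCl, neutralised, then stained with fluorescein anti-BrdU antibody and propidium iodide. Analysed by flow cytometry with 488 nm excitation.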

The subject of data set [5] is A549. Kind of data set: Induction of cell cycle arrest in human A549 cells assessed as accumulation at […] phase at 3.0 uM incubated for 48 hrs by BrdU/PI staining based flow cytometric analysis. Format: functional. In a few lines:
as §1

Data set [6] has as its system A549. Kind of data set: Induction of apoptosis in human A549 cells assessed as late apoptotic cells at 5.0 uM incubated for 48 hrs by annexin V-FITC/PI double staining based flow cytometric analysis (reference value: 0.039%). Format: functional.
The test system of data set [7] is A549. Nature of the data set: Induction of apoptosis in human A549 cells assessed as early apoptotic cells at 5.0 uM incubated for 48 hrs by annexin V-FITC/PI double staining based flow cytometric analysis (reference value: 1.76%). Format: functional.
Data set [8] is described as follows: AUC (0 to infinity) in Sprague-Dawley rat at 10 mg/kg, po measured for 0.083 to 24 hrs by LC-MS/MS analysis. Format: ADME, organism-based. Further details: dose 10 mg/kg, route oral, time infinity. Particulars: in vivo.
Data set [9] can be described thus: Cmax in Sprague-Dawley rat at 10 mg/kg, po measured for 0.083 to 24 hrs by LC-MS/MS analysis. Format: ADME, organism-based. Further details: dose 10 mg/kg, route oral. Conditions: in vivo.
The nature of data set [10]: Tmax in Sprague-Dawley rat at 10 mg/kg, po measured for 0.083 to 24 hrs by LC-MS/MS analysis. Conditions: in vivo. Format: ADME, organism-based.
In data set [11] the test system is A549. Kind of data set: Induction of cell cycle arrest in human A549 cells assessed as accumulation at […] phase at 1.0 uM incubated for 48 hrs by BrdU/PI staining based flow cytometric analysis. Format: functional. In short, it runs like this: as §1
Data set [12] deals with A549. Nature of the data set: Induction of apoptosis in human A549 cells incubated for 48 hrs by annexin V-FITC/PI double staining based flow cytometric analysis. Format: functional, cell-based.

Take `COc1ccc(Cl)cc1S(=O)(=O)Nc1ccc2[nH]c(=O)c3ccccc3c2c1`: the values for the AUC(0-inf) in [1] and in data set [8] were 505 ng·h/mL and 670 ng·h/mL, respectively. Moreover, the Activity was > 30% at Peregrin (Homo sapiens); 81.66% in the data set on A549 [4]; 76.42% in the data set with A549 [5]; 8.25% in the data set on A549 [6]; 72% with A549 [7]; 70.3% in the data set with A549 [11]. In addition, in the data set with A549 [12], the Activity result is “Dose-dependent effect”. In addition, the CL/F in [2] was 303 mL/min/kg. In addition, in data set [3], the Vd was determined as 76.7 L/kg. The Cmax in data set [9] turned out to be 52.4 ng/mL. Also, the Tmax in data set [10] came out at 5.33 h.
